ChEMBL document CHEMBL1821643, “Oleanane-type triterpenoids from the leaves and twigs of Fatsia polycarpa” (J Nat Prod, 2011)
Converted amounts (≈) assume the structure as drawn. The source made the active and inactive calls. No cut-off for these calls is given here.

Legend:
Helicobacter pylori = test: Antimicrobial activity against Helicobacter pylori ATCC 700392; assay type: functional
[1] = Cytotoxicity against human HepG2(2.2.15) cells after 3 days by MTS assay; assay type: functional, cell-based; conditions: HepG2 2.2.15, 72 h
Method in brief: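 HepG2 2.2.15 cells exposed for 3 days to 2-fold serial dilutions, 1.25–40 μg/mL. Viability read by MTS assay, in triplicate. Expressed as percentage of untreated control. Fluorouracil as positive control.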

Hepatitis B virus [2] = test: Antiviral activity against Hepatitis B virus infected in human HepG2(2.2.15) cells assessed as reduction of HBsAg secretion by enzyme immunoassay; assay type: functional, organism-based
Method in brief: (§1)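 HepG2 2.2.15 cells grown in modified Eagle's medium with 10% FBS, no antibiotics, 37 °C, 5% CO2. Confluent cultures treated at nontoxic concentrations in medium with 2% FBS, renewed every 3 days. Medium collected at day 6; HBsAg and HBeAg measured by enzyme immunoassay. Values relative to 0.1% DMSO control. IFN-alpha as positive control.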

Hepatitis B virus [3] = test: Antiviral activity against Hepatitis B virus infected in human HepG2(2.2.15) cells assessed as reduction of HBeAg secretion by enzyme immunoassay; assay type: functional, organism-based; method in brief: as §1
AGS = test: Cytotoxicity against human AGS cells; assay type: functional, cell-based
Bacillus cereus = test: Antimicrobial activity against Bacillus cereus ATCC 9139 after 24 hrs by broth microdilution method; assay type: functional; conditions: ATCC 9139, 24 h
Method in brief: (§2)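 MIC by broth microdilution per CLSI guidelines. Strains grown on nutrient agar at 37 °C for 24 h. Inoculum prepared in normal saline against a 0.5 McFarland standard, final density 5 × 10^5 cfu/mL. Compounds dissolved in DMSO, then nutrient broth. 2-fold serial dilutions from 128 down to 0.25 μg/mL. Ampicillin column as positive control.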

Enterococcus faecalis = test: Antimicrobial activity against Enterococcus faecalis ATCC 29212 after 24 hrs by broth microdilution method; assay type: functional, organism-based; method in brief: as §2
Listeria monocytogenes = test: Antimicrobial activity against Listeria monocytogenes ATCC 7644 after 24 hrs by broth microdilution method; assay type: functional, organism-based; method in brief: as §2
Pseudomonas aeruginosa = test: Antimicrobial activity against Pseudomonas aeruginosa ATCC 27853 after 24 hrs by broth microdilution method; assay type: functional, organism-based; method in brief: as §2
[4] = tested on: Salmonella enterica subsp. enterica; test: Antimicrobial activity against Salmonella enterica ATCC 13311 after 24 hrs by broth microdilution method; assay type: functional, organism-based; method in brief: as §2
Escherichia coli = test: Antimicrobial activity against Escherichia coli ATCC 35150 after 24 hrs by broth microdilution method
Staphylococcus aureus = test: Antimicrobial activity against Staphylococcus aureus ATCC 29213 after 24 hrs by broth microdilution method; assay type: functional; conditions: ATCC 29213, 24 h; method in brief: as §2

MIC (Bacillus cereus)	MIC (Enterococcus faecalis)	MIC (Listeria monocytogenes)	MIC (Pseudomonas aeruginosa)	MIC [4]	MIC (Escherichia coli)	MIC (Staphylococcus aureus)	Compound	MBC (Helicobacter pylori)	IC50 [1]	inhibition (Hepatitis B virus [2])	inhibition (Hepatitis B virus [3])	IC50 (AGS)
2 µg/mL (≈ 4.11 µM)	inactive	inactive	inactive	inactive	inactive	–	CO[C@@H]1C=C2[C@@H]3CC(C)(C)CC[C@]3(C(=O)O)CC[C@@]2(C)[C@]2(C)CC[C@H]3C(C)(C)[C@H](O)CC[C@]3(C)[C@@H]12 [FATSICARPAIN F]	64 µg/mL (≈ 131 µM)	23.9 µM	inactive	inactive	> 50 µM
–	inactive	inactive	inactive	inactive	inactive	–	CC1(C)CC[C@@]23CC[C@]4(C)[C@@](C=C[C@@H]5[C@@]6(C)CC[C@@H](O)[C@@](C)(CO)[C@@H]6CC[C@]54C)(OC2=O)[C@@H]3C1 [FATSICARPAIN G]	64 µg/mL (≈ 136 µM)	29.2 µM	inactive	inactive	33.2 µM
32 µg/mL (≈ 68 µM)	inactive	inactive	inactive	inactive	inactive	–	CC1(C)CC[C@]2(C(=O)O)CC[C@]3(C)C(=C2C1)C=C[C@@H]1[C@@]2(C)CC[C@@H](O)[C@@](C)(CO)[C@@H]2CC[C@]13C [FATSICARPAIN A]	64 µg/mL (≈ 136 µM)	18.9 µM	inactive	inactive	10.1 µM
–	inactive	inactive	inactive	inactive	inactive	–	CC1(C)CC[C@]2(C(=O)O)CC[C@]3(C)C(=C2C1)C=C[C@@H]1[C@@]2(C)CC[C@@H](O)C(C)(C)[C@@H]2CC[C@]13C	128 µg/mL (≈ 282 µM)	> 50 µM	inactive	inactive	> 50 µM

More lines, now with the values behind:

Compound	MIC (Bacillus cereus)	MIC (Enterococcus faecalis)	MIC (Listeria monocytogenes)	MIC (Pseudomonas aeruginosa)	MIC [4]	MIC (Escherichia coli)	MIC (Staphylococcus aureus)	MBC (Helicobacter pylori)	IC50 [1]	inhibition (Hepatitis B virus [2])	inhibition (Hepatitis B virus [3])	IC50 (AGS)
CC1(C)C=C2[C@H]3C[C@@H](O)[C@@H]4[C@@]5(C)CC[C@@H](O)C(C)(C)[C@@H]5CC[C@@]4(C)[C@]3(C)CC[C@@]2(C(=O)O)CC1 [FATSICARPAIN E]	64 µg/mL (≈ 135 µM)	inactive	inactive	inactive	inactive	inactive	–	128 µg/mL (≈ 271 µM)	> 50 µM	inactive	inactive	47.6 µM
CC1(C)CC[C@]2(C(=O)O)CC[C@]3(C)C(=CC=C4[C@@]5(C)CC[C@@H](O)C(C)(C)[C@@H]5CC[C@]43C)[C@@H]2C1 [FATSICARPAIN D]	8 µg/mL (≈ 17.6 µM)	inactive	inactive	inactive	inactive	inactive	–	64 µg/mL (≈ 141 µM)	28.8 µM	inactive	inactive	42.8 µM
CC1(C)CC[C@@]23CC[C@]4(C)[C@@](C=C[C@@H]5[C@@]6(C)CC[C@@H](O)C(C)(C)[C@@H]6CC[C@]54C)(OC2=O)[C@@H]3C1	–	inactive	inactive	inactive	inactive	inactive	–	> 128 µg/mL	> 50 µM	inactive	inactive	9 µM
CC1(C)CC[C@]2(C(=O)O)CC[C@]3(C)C(=C2C1)C=C[C@@H]1[C@@]2(C)CC[C@@H](O)[C@@](C)(C=O)[C@@H]2CC[C@]13C [FATSICARPAIN C]	32 µg/mL (≈ 68.3 µM)	inactive	inactive	inactive	inactive	inactive	64 µg/mL (≈ 137 µM)	64 µg/mL (≈ 137 µM)	16.7 µM	inactive	inactive	> 50 µM
CC1(C)CC[C@]2(C(=O)O)CC[C@]3(C)C(=C2C1)C=C[C@@H]1[C@@]2(C)CC[C@H](OS(=O)(=O)O)C(C)(C)[C@@H]2CC[C@]13C [FATSICARPAIN B]	–	inactive	inactive	inactive	inactive	inactive	–	128 µg/mL (≈ 239 µM)	> 50 µM	inactive	inactive	> 50 µM
